# Reference: ChEMBL document CHEMBL5620437, “Discovery of Conformationally Constrained ALK2 Inhibitors” (J Med Chem, 2024)
# Activity calls are given as the source filed them. No cut-off for these calls is given here.
# Columns and labels:
# [1] = Metabolic stability in human liver microsome at 1 uM in presence of NADPH-regeneration system incubated for 60 mins by LC/MS analysis; type: ADME; details: liver microsomes, read-out: Stability
# How it was run: (§1)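 Compound 1 μM final (0.1% DMSO) in 0.1 M potassium phosphate pH 7.4 with male CD-1 mouse or pooled human liver microsomes at 0.5 mg/mL protein plus NADPH-regeneration mix. Sampled at 0 and 60 min at 37 °C, in duplicate. Parent remaining by LC/MS peak area.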
# [2] = Metabolic stability in CD-1 mouse liver microsome at 1 uM in presence of NADPH-regeneration system incubated for 60 mins by LC/MS analysis; type: ADME; details: liver microsomes, read-out: Stability; how it was run: as §1
# [3] = Drug concentration in NOD-SCID mouse plasma at 25 mg/kg, po measured at 1 hrs by LC-MS/MS analysis; type: ADME, organism-based
# How it was run: (§2)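 Male NOD-SCID mice given 25 mg/kg orally in 5% DMSO, 47.5% PEG, 47.5% deionized water with 10% Tween80. Plasma drug levels measured at 0.5, 1, 2, 6 and 24 h; demethylated metabolites also quantified.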
# [4] = Apparent permeability across apical to basolateral side in human Caco-2 cells incubated for 2 hrs by LC/MS analysis; type: ADME, cell-based
# How it was run: (§3)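 Caco-2 (C2BBE1) cells seeded 40,000/well on 1.0 μm PET inserts, grown 21–22 days; HBSS with 10 mM HEPES, 15 mM glucose, pH 7.4. Compound 5 μM in donor (0.1% DMSO), receiver with 1% BSA; 2 h at 37 °C shaking. Metoprolol, atenolol, Lucifer yellow, digoxin controls. LC/MS peak areas; two technical replicates; efflux ratio = Papp B-A / Papp A-B.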
# [5] = Drug concentration in NOD-SCID mouse plasma at 25 mg/kg, po measured at 24 hrs by LC-MS/MS analysis; type: ADME, organism-based; how it was run: as §2
# [6] = Drug concentration in NOD-SCID mouse plasma at 25 mg/kg, po measured at 2 hrs by LC-MS/MS analysis; type: ADME, organism-based; how it was run: as §2
# [7] = Drug concentration in NOD-SCID mouse plasma at 25 mg/kg, po measured at 0.5 hrs by LC-MS/MS analysis; type: ADME, organism-based; how it was run: as §2
# Activin receptor type-1 [8] = target: T1, Activin receptor type-1 (Homo sapiens, UniProt Q04771); assay: Inhibition of N-terminal GST-his6 tagged human recombinant ALK2 (145 to 509 residues) expressed in Sf9 insect cells in presence of ATP by radiometric kinase assay
# T1 sequence (Q04771 whole entry): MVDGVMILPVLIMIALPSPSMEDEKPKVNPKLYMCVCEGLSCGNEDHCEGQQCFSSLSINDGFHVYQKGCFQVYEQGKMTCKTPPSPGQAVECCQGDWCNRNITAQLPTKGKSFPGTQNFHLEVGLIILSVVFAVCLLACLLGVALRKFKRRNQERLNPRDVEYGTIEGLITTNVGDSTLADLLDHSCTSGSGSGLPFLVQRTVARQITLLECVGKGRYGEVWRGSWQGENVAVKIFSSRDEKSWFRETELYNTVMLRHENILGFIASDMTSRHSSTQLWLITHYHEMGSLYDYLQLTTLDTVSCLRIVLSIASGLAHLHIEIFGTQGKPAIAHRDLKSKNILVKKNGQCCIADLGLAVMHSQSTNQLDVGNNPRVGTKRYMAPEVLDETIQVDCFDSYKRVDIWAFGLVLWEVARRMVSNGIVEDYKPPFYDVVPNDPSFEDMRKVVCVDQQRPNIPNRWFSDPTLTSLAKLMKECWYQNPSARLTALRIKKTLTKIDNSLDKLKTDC
# Activin receptor type-1 [9] = target: T1, Activin receptor type-1; assay: Inhibition of ALK2 in human HEK293 cells using NanoGlo as substrate incubated for 2 hrs by NanoBRET assay; type: cell-based
# [10] = Apparent permeability across basolateral to apical side in human Caco-2 cells incubated for 2 hrs by LC/MS analysis; type: ADME, cell-based; how it was run: as §3
# [11] = Drug concentration in NOD-SCID mouse plasma at 25 mg/kg, po measured at 6 hrs by LC-MS/MS analysis; type: ADME, organism-based; how it was run: as §2
# [12] = Dissociation constant, pKa of compound; type: physicochemical
# [13] = Ratio of drug concentration in brain to plasma in NOD-SCID mouse brain at 10 mg/kg, po measured at 4 hrs by LC-MS/MS analysis; type: ADME, organism-based; details: read-out: BPR
# How it was run: (§4)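 Male NOD-SCID mice dosed orally at 10 mg/kg. Plasma and brain concentrations of parent and demethylated metabolites measured at 2 and 4 h. Kp = Cbrain/Cplasma at 4 h.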
# [14] = Drug concentration in NOD-SCID mouse brain at 10 mg/kg, po measured at 2 hrs by LC-MS/MS analysis; type: ADME, organism-based; details: read-out: Ct; how it was run: as §4
# [15] = Drug concentration in NOD-SCID mouse plasma at 10 mg/kg, po measured at 4 hrs by LC-MS/MS analysis; type: ADME, organism-based; how it was run: as §4
# [16] = Drug concentration in NOD-SCID mouse plasma at 10 mg/kg, po measured at 2 hrs by LC-MS/MS analysis; type: ADME, organism-based; how it was run: as §4
# [17] = Drug concentration in NOD-SCID mouse brain at 10 mg/kg, po measured at 4 hrs by LC-MS/MS analysis; type: ADME, organism-based; details: read-out: Ct; how it was run: as §4
# [18] = target: Epithelial discoidin domain-containing receptor 1 (Homo sapiens) (UniProt Q08345); assay: Inhibition of human recombinant DDR1 (492 to end residues) using KKKSPGEYVNIEF as substrate at 1 uM incubated for 40 mins by scintillation based radiometric LeadHunter assay relative to control
# [19] = target: TRAF2 and NCK-interacting protein kinase (Homo sapiens) (UniProt Q9UKE5); assay: Inhibition of human recombinant TNIK (1 to 367 residues) using RLGRDKYKTLRQI as substrate at 1 uM incubated for 40 mins by scintillation based radiometric LeadHunter assay relative to control
# [20] = tested on: Epidermal growth factor receptor (Homo sapiens), P00533 [L858R]; assay: Inhibition of human EGFR L858R mutant (696 to end residues) using poly Glu as substrate incubated for 40 mins by scintillation based radiometric LeadHunter assay
# [21] = target: Epithelial discoidin domain-containing receptor 1 (Homo sapiens) (UniProt Q08345); assay: Inhibition of human recombinant DDR1 (492 to end residues) using KKKSPGEYVNIEF as substrate incubated for 40 mins by scintillation based radiometric LeadHunter assay
# [22] = target: Receptor-interacting serine/threonine-protein kinase 2 (Homo sapiens) (UniProt O43353); assay: Inhibition of human recombinant RIPK2 (1 to 299 residues) incubated for 120 mins in presence of ATP by scintillation based radiometric LeadHunter assay
# [23] = target: TRAF2 and NCK-interacting protein kinase (Homo sapiens) (UniProt Q9UKE5); assay: Inhibition of human recombinant TNIK (1 to 367 residues) using RLGRDKYKTLRQI as substrate incubated for 40 mins by scintillation based radiometric LeadHunter assay
# [24] = tested on: Epidermal growth factor receptor (Homo sapiens), P00533 [L861Q]; assay: Inhibition of human EGFR L861Q mutant (696 to end residues) using poly Glu as substrate incubated for 40 mins by scintillation based radiometric LeadHunter assay
# [25] = target: Protein-tyrosine kinase 6 (Homo sapiens) (UniProt Q13882); assay: Inhibition of full length human recombinant BRK using poly Glu as substrate incubated for 40 mins by scintillation based radiometric LeadHunter assay
# [26] = target: Tyrosine-protein kinase Lyn (Homo sapiens) (UniProt P07948); assay: Inhibition of full length human recombinant LYN (1 to 367 residues) using poly Glu as substrate incubated for 40 mins by scintillation based radiometric LeadHunter assay
# Sequence of Tyrosine-protein kinase Lyn (Homo sapiens) (P07948 2-512 limits assumed): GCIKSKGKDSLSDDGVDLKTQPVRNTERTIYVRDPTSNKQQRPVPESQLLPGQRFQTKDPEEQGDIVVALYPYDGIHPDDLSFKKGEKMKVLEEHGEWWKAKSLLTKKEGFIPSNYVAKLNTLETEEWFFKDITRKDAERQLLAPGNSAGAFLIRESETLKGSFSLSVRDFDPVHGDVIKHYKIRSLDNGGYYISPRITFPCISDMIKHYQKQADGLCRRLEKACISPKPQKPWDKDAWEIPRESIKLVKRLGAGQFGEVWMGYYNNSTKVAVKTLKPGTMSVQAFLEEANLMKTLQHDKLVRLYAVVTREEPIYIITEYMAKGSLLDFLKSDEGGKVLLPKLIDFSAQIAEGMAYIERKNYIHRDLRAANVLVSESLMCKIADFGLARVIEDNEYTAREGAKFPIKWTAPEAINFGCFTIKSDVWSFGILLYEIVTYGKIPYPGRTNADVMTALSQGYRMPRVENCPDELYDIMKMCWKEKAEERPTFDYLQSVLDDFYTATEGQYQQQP
# Sequence of TRAF2 and NCK-interacting protein kinase (Homo sapiens) (Q9UKE5 whole entry, looked up, the tested form may be a part): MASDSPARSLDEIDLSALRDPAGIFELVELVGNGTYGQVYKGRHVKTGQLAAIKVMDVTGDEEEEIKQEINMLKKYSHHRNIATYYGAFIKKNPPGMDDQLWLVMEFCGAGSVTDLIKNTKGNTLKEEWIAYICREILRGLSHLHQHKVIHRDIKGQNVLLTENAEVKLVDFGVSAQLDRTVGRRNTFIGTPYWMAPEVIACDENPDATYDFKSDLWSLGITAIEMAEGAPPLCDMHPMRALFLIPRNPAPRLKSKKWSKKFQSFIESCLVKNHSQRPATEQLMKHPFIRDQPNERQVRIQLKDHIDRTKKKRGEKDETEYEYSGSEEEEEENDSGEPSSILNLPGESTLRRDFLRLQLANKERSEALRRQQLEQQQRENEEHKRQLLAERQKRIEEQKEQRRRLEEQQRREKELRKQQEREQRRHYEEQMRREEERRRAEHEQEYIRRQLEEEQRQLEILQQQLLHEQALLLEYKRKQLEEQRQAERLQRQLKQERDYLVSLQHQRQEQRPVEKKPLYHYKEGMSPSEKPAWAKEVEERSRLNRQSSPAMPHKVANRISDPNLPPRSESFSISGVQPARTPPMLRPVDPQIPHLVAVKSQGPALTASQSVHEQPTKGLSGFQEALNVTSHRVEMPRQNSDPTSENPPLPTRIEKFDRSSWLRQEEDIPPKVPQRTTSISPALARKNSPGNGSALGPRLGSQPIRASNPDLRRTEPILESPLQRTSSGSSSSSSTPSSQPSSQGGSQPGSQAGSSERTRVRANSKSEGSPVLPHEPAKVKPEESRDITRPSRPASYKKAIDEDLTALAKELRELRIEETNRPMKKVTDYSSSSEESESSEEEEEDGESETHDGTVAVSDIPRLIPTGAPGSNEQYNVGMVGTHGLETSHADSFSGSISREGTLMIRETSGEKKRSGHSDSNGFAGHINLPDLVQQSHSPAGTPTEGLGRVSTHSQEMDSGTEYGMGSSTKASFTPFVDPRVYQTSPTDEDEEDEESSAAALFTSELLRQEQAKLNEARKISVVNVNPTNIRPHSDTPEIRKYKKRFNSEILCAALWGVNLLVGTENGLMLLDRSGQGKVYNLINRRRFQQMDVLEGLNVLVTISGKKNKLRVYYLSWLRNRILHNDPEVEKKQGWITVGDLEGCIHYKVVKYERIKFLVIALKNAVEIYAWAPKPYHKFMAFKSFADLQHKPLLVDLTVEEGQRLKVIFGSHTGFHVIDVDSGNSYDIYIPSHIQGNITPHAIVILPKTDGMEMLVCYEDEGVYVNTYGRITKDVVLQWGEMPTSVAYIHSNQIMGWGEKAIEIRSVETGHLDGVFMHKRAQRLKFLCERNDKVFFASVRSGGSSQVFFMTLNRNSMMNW
# Sequence of Epithelial discoidin domain-containing receptor 1 (Homo sapiens) (Q08345 whole entry, the tested form may be a part): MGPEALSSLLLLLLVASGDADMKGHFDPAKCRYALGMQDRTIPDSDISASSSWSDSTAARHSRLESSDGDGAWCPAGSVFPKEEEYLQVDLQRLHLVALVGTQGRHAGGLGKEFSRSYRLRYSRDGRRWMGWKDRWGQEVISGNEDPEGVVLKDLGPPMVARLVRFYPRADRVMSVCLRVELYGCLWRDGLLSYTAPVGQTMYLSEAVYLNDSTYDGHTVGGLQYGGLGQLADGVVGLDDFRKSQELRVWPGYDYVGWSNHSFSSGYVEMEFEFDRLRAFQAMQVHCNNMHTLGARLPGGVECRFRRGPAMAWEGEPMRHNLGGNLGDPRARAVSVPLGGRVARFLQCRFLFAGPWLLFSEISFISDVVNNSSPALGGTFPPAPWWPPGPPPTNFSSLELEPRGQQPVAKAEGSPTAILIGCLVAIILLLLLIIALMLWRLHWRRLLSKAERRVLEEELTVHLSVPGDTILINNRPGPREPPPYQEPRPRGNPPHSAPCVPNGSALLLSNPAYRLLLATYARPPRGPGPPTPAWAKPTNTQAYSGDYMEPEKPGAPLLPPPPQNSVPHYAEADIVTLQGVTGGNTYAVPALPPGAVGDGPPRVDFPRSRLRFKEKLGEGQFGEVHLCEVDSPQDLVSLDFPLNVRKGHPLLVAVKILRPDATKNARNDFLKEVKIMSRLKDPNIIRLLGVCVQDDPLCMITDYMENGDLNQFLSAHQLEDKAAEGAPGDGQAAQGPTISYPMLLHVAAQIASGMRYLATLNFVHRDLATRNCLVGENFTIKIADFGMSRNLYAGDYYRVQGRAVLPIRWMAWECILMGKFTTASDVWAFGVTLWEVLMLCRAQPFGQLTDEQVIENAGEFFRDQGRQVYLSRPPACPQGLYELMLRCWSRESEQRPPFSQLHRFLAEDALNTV
# Sequence of Epidermal growth factor receptor (Homo sapiens), P00533 [L861Q] (P00533 whole entry L861Q): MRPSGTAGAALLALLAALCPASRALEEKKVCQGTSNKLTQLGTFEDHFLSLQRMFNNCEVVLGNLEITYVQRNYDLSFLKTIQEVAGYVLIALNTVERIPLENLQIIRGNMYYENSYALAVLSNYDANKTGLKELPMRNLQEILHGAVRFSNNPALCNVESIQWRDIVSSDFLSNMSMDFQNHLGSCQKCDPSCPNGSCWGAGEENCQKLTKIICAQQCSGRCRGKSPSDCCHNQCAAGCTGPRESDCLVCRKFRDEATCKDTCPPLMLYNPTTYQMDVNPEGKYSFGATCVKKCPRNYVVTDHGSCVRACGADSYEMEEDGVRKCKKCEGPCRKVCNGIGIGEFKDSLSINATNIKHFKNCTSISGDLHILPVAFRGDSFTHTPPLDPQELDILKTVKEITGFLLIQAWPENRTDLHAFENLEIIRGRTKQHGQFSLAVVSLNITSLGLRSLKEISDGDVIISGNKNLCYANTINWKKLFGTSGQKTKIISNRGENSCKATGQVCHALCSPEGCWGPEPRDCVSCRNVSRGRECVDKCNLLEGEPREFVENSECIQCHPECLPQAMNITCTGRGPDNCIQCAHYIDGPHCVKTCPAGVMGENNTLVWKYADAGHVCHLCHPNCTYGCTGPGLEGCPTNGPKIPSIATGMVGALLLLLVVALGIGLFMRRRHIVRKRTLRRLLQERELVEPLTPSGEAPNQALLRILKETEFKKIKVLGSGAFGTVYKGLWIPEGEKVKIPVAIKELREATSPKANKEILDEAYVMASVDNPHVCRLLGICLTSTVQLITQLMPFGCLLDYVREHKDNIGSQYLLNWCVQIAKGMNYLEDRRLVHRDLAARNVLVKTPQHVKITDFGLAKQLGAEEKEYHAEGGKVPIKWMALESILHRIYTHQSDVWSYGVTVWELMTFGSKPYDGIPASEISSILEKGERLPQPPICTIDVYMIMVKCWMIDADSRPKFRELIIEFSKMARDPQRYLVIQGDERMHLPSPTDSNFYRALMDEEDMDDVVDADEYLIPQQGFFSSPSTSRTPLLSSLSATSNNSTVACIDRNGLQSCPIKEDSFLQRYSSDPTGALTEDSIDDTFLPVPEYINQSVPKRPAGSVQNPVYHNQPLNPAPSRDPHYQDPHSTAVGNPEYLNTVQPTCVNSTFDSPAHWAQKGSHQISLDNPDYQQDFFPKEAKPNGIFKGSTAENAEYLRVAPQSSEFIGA
# Sequence of Protein-tyrosine kinase 6 (Homo sapiens) (Q13882 whole entry, looked up, the tested form may be a part): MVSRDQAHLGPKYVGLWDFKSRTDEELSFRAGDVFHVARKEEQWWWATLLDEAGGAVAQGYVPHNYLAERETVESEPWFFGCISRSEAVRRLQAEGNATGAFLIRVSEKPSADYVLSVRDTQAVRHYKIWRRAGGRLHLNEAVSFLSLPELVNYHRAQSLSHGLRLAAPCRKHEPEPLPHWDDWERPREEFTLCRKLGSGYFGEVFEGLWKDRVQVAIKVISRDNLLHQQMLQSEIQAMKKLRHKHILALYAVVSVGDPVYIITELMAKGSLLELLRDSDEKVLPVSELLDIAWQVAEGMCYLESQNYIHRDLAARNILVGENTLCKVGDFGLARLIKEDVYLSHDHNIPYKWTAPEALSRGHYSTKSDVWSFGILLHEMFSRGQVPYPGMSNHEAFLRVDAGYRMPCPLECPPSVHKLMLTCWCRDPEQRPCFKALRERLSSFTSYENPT
# Sequence of Receptor-interacting serine/threonine-protein kinase 2 (Homo sapiens) (O43353 whole entry, the tested form may be a part): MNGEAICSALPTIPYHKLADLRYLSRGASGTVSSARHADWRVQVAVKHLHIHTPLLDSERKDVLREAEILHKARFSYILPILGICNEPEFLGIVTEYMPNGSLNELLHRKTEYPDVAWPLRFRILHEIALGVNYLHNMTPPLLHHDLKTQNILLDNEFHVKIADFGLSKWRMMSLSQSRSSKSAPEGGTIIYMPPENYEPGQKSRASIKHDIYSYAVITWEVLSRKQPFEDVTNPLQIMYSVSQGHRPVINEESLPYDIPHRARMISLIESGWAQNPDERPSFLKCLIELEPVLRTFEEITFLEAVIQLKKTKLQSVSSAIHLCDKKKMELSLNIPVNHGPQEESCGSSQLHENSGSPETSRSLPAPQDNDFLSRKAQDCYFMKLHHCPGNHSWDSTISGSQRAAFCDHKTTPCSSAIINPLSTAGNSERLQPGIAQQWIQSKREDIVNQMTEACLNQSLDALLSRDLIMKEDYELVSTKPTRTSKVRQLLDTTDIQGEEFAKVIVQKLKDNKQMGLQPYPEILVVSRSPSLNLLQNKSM
Compound,"remaining at 1 h, 1 µM [1] [%]","remaining at 1 h, 1 µM [2] [%]",concentration at 1 h [3] [nM],Papp A→B at 2 h [4] [×10⁻⁶ cm/s],concentration at 24 h [5] [nM],concentration at 2 h [6] [nM],concentration at 0.5 h [7] [nM],IC50 (Activin receptor type-1 [8]) [nM],IC50 (Activin receptor type-1 [9]) [nM],Papp B→A at 2 h [10] [×10⁻⁶ cm/s],concentration at 6 h [11] [nM],pKa [12],Kp at 4 h [13],concentration at 2 h [14] [nM],concentration at 4 h [15] [nM],concentration at 2 h [16] [nM],concentration at 4 h [17] [nM],further results
COc1cc(-c2cncc3c2CCOc2cc(N4CCNCC4)ccc2-3)cc(OC)c1OC,66.5,70.9,1070,5.3,63,1120,729,2,6,11.6,1890,,,,,,,
COc1cc(-c2cncc3c2CCOc2cc(N4CCN(C)CC4)ccc2-3)cc(OC)c1OC,21.2,10.3,5050,13.9,,3530,3650,2,15,11.5,2230,8.54,3.7,2410,393,980,1470,
COc1cc(-c2cncc3c2COCc2cc(N4CCNCC4)ccc2-3)cc(OC)c1OC,62.3,75.7,,4.2,,,,2,5,9.4,,,,,,,,
COc1cc(-c2cncc3c2COCc2cc(N4CCN(C)CC4)ccc2-3)cc(OC)c1OC,29.7,4.3,,16.5,,,,3,7,13.6,,,,,,,,
COc1cc(-c2cncc3c2oc2cc(N4CCN(C)CC4)ccc23)cc(OC)c1OC,37.4,9.5,,4,,,,609,> 10000,2.5,,,,,,,,
COc1cc(-c2cncc(-c3ccc(N4CCNCC4)cc3)c2C)cc(OC)c1OC,,,4280,,1540,7490,3020,,,,13400,8.6,0.3,2320,2680,5250,888,inhibition [18]: 100%; inhibition [19]: 100%
COc1cc(-c2cncc3c2CN(C)Cc2cc(N4CCN(C)CC4)ccc2-3)cc(OC)c1OC,58.3,65,254,1.5,17,277,134,7,18,2.5,300,8.12,75.6,4130,43,75,3250,
COc1cc(-c2cncc3c2COc2cc(N4CCN(C)CC4)ccc2-3)cc(OC)c1OC,34.8,0.9,,8.3,,,,13,45,9,,,,,,,,
COc1cc(-c2cncc3c2CN(C)Cc2cc(N4CCNCC4)ccc2-3)cc(OC)c1OC,73.2,98.6,466,0.8,336,523,323,3,11,4.2,1260,,,,,,,inhibition [20]: Active; inhibition [21]: Active; inhibition [22]: Active; inhibition [23]: Active; inhibition [24]: Active; inhibition [25]: Active; inhibition [26]: Active
